Where only a bound is given, the exact number is not on record here.

T1 sequence (Q14833 whole entry): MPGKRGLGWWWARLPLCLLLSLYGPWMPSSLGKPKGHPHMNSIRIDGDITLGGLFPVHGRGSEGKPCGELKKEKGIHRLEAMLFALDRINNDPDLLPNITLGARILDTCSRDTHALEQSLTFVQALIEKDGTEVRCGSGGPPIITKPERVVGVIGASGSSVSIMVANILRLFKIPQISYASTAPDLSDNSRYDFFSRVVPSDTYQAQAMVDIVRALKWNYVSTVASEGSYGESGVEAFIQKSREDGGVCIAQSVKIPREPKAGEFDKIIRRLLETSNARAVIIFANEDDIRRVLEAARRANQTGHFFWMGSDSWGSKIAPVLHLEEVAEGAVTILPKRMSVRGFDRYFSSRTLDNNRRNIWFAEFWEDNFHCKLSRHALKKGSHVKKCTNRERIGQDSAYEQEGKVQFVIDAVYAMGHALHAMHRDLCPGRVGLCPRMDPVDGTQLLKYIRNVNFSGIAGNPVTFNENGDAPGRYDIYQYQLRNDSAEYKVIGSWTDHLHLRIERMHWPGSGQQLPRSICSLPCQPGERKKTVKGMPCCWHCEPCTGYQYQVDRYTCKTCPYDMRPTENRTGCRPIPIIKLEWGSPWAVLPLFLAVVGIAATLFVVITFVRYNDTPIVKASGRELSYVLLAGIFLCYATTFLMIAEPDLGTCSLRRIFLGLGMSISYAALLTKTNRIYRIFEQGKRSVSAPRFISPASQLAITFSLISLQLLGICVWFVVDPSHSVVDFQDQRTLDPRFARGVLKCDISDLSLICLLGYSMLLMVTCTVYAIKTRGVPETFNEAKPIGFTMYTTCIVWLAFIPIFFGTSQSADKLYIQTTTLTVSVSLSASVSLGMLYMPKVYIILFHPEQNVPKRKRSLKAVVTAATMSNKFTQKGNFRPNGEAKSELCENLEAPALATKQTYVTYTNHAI

One series has as its target T1, Metabotropic glutamate receptor 4 (Homo sapiens, UniProt Q14833). Briefly: Positive allosteric modulation of human mGlu4 receptor assessed as potentiation of glutamate-induced calcium mobiliztion by cell based assay relative to PHCCC.
Details: not given
For `Cc1ccoc1C(=O)Nc1ccc(N2C(=O)c3ccc(F)cc3C2=O)c(Cl)c1`, the %max amounted to 97%. For the molecule `Cc1ccc2c(c1)C(=O)N(c1ccc(NC(=O)c3occc3C)cc1Cl)C2=O`, the %max is 69%. The same measure, in the same setting: as for `Cc1ccoc1C(=O)Nc1ccc(N2C(=O)c3cccc(C)c3C2=O)c(Cl)c1`, the figure is 153%. On the same count and under the same terms, for `Cc1ccoc1C(=O)Nc1ccc(N2C(=O)c3cccc(Cl)c3C2=O)c(Cl)c1` the value was 163%.

The test system of the next series is Plasma. Briefly: Drug level in rat plasma treated with N-(3-chloro-4-(5-chloro-1,3-dioxoisoindolin-2-yl)phenyl)-3-methylfuran-2-carboxamide at 10 uM after 4 hrs by mass spectrometry. Format: ADME, cell-free.
Details: not given
An outline of the steps: (§1)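 Compound incubated at 10 μM in rat or human plasma at 37 °C. Samples taken at 0 and 4 h were analysed by mass spectrometry for parent and metabolites.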
As to `Cc1ccoc1C(=O)Nc1ccc(NC(=O)c2ccc(Cl)cc2C(=O)O)c(Cl)c1`, the Drug metabolism entry is recorded as “metabolite_detected”. As for `Cc1ccoc1C(=O)Nc1ccc(N)c(Cl)c1`, the Drug metabolism result was “metabolite_detected”.

Take `Cc1ccoc1C(=O)Nc1ccc(NC(=O)c2cc(Cl)ccc2C(=O)O)c(Cl)c1`: the Drug metabolism result was “metabolite_detected”.

For the next series, the target named is T2, Metabotropic glutamate receptor 1 (Homo sapiens, UniProt Q13255). Briefly: Positive allosteric modulation of human mGlu1 receptor in HEK293 cells assessed as potentiation of glutamate-induced calcium mobiliztion by Fluo-4AM dye based fluorescence analysis relative to glutamate. Type of series: functional, cell-based.
Details: not given
Target sequence in this assay (Q13255 19-1194 limits assumed): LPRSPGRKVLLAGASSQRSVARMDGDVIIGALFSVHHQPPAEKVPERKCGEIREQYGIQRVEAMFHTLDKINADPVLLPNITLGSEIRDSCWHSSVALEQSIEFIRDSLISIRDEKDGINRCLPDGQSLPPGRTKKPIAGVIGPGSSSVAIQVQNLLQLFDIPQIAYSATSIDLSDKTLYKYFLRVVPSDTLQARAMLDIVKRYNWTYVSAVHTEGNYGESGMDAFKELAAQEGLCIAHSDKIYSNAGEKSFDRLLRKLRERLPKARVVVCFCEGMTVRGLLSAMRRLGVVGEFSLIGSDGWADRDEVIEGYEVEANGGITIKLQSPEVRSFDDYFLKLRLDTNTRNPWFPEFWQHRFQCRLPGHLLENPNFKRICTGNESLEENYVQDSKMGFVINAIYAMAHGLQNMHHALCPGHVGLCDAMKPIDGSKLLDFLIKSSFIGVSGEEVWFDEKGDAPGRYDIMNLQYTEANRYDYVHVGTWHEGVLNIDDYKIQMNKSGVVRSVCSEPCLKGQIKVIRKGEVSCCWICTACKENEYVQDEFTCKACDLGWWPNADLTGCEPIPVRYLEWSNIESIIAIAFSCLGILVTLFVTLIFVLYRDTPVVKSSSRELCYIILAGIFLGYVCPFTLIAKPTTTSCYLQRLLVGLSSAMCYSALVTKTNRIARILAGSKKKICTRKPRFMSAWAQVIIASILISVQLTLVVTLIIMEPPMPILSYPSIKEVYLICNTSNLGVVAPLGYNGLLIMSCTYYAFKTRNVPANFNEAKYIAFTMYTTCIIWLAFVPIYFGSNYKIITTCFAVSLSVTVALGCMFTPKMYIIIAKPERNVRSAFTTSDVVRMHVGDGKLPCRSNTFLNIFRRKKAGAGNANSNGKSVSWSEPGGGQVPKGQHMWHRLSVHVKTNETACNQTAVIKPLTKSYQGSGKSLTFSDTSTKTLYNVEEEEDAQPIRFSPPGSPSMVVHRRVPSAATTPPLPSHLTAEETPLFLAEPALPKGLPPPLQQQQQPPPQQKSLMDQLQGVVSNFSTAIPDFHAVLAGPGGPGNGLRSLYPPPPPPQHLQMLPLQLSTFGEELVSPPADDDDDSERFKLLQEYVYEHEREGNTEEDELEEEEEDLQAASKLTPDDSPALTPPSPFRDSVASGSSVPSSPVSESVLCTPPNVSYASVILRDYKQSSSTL
As to `Cc1ccoc1C(=O)Nc1ccc(N2C(=O)c3ccc(F)cc3C2=O)c(Cl)c1`, the %max came to 88%. For `Cc1ccc2c(c1)C(=O)N(c1ccc(NC(=O)c3occc3C)cc1Cl)C2=O`, the %max is 86%. Regarding `O=C(Nc1ccc(N2C(=O)c3ccccc3C2=O)c(Cl)c1)c1ccc(Cl)o1`, the %max came to 55%.

In the case of `Cc1ccc(C(=O)Nc2ccc(N3C(=O)c4ccccc4C3=O)c(Cl)c2)o1`, the %max stood at 60%.

With `O=C(Nc1ccc(N2C(=O)c3ccccc3C2=O)c(Cl)c1)c1ccc(C(F)(F)F)o1`, the %max worked out at 43%. On the same count and under the same terms, for `O=C(Nc1ccc(N2C(=O)c3ccccc3C2=O)c(Cl)c1)c1ccc(Br)o1` the value was 45%; for `O=C(Nc1ccc(N2C(=O)c3ccccc3C2=O)c(Cl)c1)c1csnn1`, 39%. With `O=C(Nc1ccc(N2C(=O)c3ccccc3C2=O)c(Cl)c1)c1ccc(-c2ccccc2)o1`, the %max amounted to 30%. For `Cc1ccoc1C(=O)Nc1ccc(N2C(=O)c3ccccc3C2=O)c(Cl)c1`, the %max was 118%. For `CCc1ccc(C(=O)Nc2ccc(N3C(=O)c4ccccc4C3=O)c(Cl)c2)o1`, the %max amounted to 30%.

For the molecule `Cc1ccoc1C(=O)Nc1ccc(N2C(=O)c3cccc(C)c3C2=O)c(Cl)c1`, the %max amounted to 86%.

For the molecule `Cc1ccoc1C(=O)Nc1ccc(N2C(=O)c3cccc(Cl)c3C2=O)c(Cl)c1`, the %max is 91%. As for `O=C(Nc1ccc(N2C(=O)c3ccccc3C2=O)c(Cl)c1)c1cscn1`, the %max turned out to be 107%. Still for that read-out and setting: as for `O=C(Nc1ccc(N2C(=O)c3ccccc3C2=O)c(Cl)c1)c1ccco1`, the figure is 76%; as for `CS(=O)(=O)c1ccc(C(=O)Nc2ccc(N3C(=O)c4ccccc4C3=O)c(Cl)c2)o1`, 35%.

The target of the next series is T2, Metabotropic glutamate receptor 1. Briefly: Positive allosteric modulation of human mGlu1 receptor in HEK293 cells assessed as potentiation of glutamate-induced calcium mobiliztion by Fluo-4AM dye based fluorescence analysis. Type of series: functional, cell-based. The conditions noted are these: read-out: EC50.
Target sequence in this assay (Q13255 whole entry): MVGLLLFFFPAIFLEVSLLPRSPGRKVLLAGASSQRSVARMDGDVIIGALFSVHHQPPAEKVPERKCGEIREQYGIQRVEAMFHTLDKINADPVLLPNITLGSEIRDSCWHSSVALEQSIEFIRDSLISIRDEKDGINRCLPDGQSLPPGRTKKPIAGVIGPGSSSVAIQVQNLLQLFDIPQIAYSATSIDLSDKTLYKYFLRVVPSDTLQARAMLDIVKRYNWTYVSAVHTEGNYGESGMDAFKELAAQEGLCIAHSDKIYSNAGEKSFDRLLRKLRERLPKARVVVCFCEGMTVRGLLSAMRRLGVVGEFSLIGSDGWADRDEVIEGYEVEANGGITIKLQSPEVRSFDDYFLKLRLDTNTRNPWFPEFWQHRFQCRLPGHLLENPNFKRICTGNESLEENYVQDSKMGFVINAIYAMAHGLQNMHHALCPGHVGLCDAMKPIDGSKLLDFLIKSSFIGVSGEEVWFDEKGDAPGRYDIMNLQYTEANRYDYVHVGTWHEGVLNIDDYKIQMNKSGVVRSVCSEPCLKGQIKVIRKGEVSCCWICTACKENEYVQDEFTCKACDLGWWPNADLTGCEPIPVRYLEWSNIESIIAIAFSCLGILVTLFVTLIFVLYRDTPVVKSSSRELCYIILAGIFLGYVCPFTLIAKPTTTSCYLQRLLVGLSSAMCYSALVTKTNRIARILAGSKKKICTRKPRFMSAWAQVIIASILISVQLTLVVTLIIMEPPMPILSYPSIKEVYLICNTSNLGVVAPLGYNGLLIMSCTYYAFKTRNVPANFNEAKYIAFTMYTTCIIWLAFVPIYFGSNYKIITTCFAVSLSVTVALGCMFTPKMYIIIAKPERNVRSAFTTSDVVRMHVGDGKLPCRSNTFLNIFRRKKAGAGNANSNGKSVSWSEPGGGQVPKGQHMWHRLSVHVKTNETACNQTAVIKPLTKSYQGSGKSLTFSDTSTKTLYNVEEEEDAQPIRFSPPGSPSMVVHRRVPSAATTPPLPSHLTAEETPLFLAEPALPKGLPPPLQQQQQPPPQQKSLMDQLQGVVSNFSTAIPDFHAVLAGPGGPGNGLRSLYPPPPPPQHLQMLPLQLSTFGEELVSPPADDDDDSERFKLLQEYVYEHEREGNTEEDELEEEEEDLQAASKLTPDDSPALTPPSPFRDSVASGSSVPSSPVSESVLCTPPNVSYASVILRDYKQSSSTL
On to `O=C(Nc1ccc(N2C(=O)c3ccccc3C2=O)c(Cl)c1)c1cc2ccccc2o1`, for which the EC50 was over 10 µM. For the molecule `CN(C)Cc1ccc(C(=O)Nc2ccc(N3C(=O)c4ccccc4C3=O)c(Cl)c2)o1`, the EC50 was over 10 µM. As for `O=C(Nc1ccc(N2C(=O)c3ccccc3C2=O)c(Cl)c1)c1ncco1`, the EC50 is over 10 µM. As to `O=C(Nc1ccc(N2C(=O)c3ccccc3C2=O)c(Cl)c1)c1cnc[nH]1`, the EC50 was over 10 µM. Take `O=C(Nc1ccc(N2C(=O)c3ccccc3C2=O)c(Cl)c1)C1CCCO1` (stereo unspecified): the EC50 is over 10 µM.

Turning to `Cc1ccoc1C(=O)Nc1ccc(N2C(=O)c3ccc(F)cc3C2=O)c(Cl)c1`, the EC50 amounted to 0.0241 µM. On the same count and under the same terms, for `Cc1ccc2c(c1)C(=O)N(c1ccc(NC(=O)c3occc3C)cc1Cl)C2=O` the value was 0.0544 µM; for `O=C(Nc1ccc(N2C(=O)c3ccccc3C2=O)c(Cl)c1)c1ccc(Cl)o1`, over 10 µM; for `Cc1ccc(C(=O)Nc2ccc(N3C(=O)c4ccccc4C3=O)c(Cl)c2)o1`, over 10 µM. Take `O=C(Nc1ccc(N2C(=O)c3ccccc3C2=O)c(Cl)c1)c1ccc(C(F)(F)F)o1`: the EC50 was over 10 µM. Take `O=C(Nc1ccc(N2C(=O)c3ccccc3C2=O)c(Cl)c1)c1cn[nH]c1`: the EC50 is over 10 µM.

Turning to `O=C(Nc1ccc(N2C(=O)c3ccccc3C2=O)c(Cl)c1)c1ccc(Br)o1`, the EC50 was over 10 µM. For the molecule `O=C(Nc1ccc(N2C(=O)c3ccccc3C2=O)c(Cl)c1)c1ccno1`, the EC50 was over 10 µM. The same measure, in the same setting: as for `O=C(Nc1ccc(N2C(=O)c3ccccc3C2=O)c(Cl)c1)c1occc1-c1ccccc1`, the figure is over 10 µM; as for `Cc1cc(C)c(C(=O)Nc2ccc(N3C(=O)c4ccccc4C3=O)c(Cl)c2)o1`, over 10 µM; as for `O=C(Nc1ccc(N2C(=O)c3ccccc3C2=O)c(Cl)c1)c1csnn1`, over 10 µM.

Turning to `O=C(Nc1ccc(N2C(=O)c3ccccc3C2=O)c(Cl)c1)c1cnn[nH]1`, the EC50 was over 10 µM. Take `O=C(Nc1ccc(N2C(=O)c3ccccc3C2=O)c(Cl)c1)c1ccc[nH]1`: the EC50 is over 10 µM. `O=C(Nc1ccc(N2C(=O)c3ccccc3C2=O)c(Cl)c1)c1cccs1`: the EC50 is over 10 µM. Take `O=C(Nc1ccc(N2C(=O)c3ccccc3C2=O)c(Cl)c1)c1ccc(-c2ccccc2)o1`: the EC50 is over 10 µM. For the molecule `O=C(Nc1ccc(N2C(=O)c3ccccc3C2=O)c(Cl)c1)c1cnco1`, the EC50 is over 10 µM. `Cc1ccoc1C(=O)Nc1ccc(N2C(=O)c3ccccc3C2=O)c(Cl)c1`: the EC50 worked out at 0.097 µM. On the same count and under the same terms, as for `CCc1ccc(C(=O)Nc2ccc(N3C(=O)c4ccccc4C3=O)c(Cl)c2)o1`, the figure is over 10 µM; as for `Cc1ccoc1C(=O)Nc1ccc(N2C(=O)c3cccc(C)c3C2=O)c(Cl)c1`, 0.0243 µM. Consider `O=C(Nc1ccc(N2C(=O)c3ccccc3C2=O)c(Cl)c1)c1cncs1`, for which the EC50 is over 10 µM. For `Cc1ccoc1C(=O)Nc1ccc(N2C(=O)c3cccc(Cl)c3C2=O)c(Cl)c1`, the EC50 stood at 0.033 µM. The same measure, in the same setting: for `O=C(Nc1ccc(N2C(=O)c3ccccc3C2=O)c(Cl)c1)c1cscn1` the value was 4.47 µM. For the molecule `O=C(Nc1ccc(N2C(=O)c3ccccc3C2=O)c(Cl)c1)c1ccco1`, the EC50 came out at 0.55 µM. Turning to `O=C(Nc1ccc(N2C(=O)c3ccccc3C2=O)c(Cl)c1)c1coc2ccccc12`, the EC50 was over 10 µM.

With `O=C(Nc1ccc(N2C(=O)c3ccccc3C2=O)c(Cl)c1)c1cocn1`, the EC50 was over 10 µM. Consider `CS(=O)(=O)c1ccc(C(=O)Nc2ccc(N3C(=O)c4ccccc4C3=O)c(Cl)c2)o1`, for which the EC50 was over 10 µM. As for `CC(C)(C)c1ccc(C(=O)Nc2ccc(N3C(=O)c4ccccc4C3=O)c(Cl)c2)o1`, the EC50 was over 10 µM.

The next series is filed under the species Homo sapiens. Briefly: Selectivity index, ratio of EC50 for human mGlu4 receptor to EC50 for human mGlu1 receptor.
Details: not given
Turning to `Cc1ccoc1C(=O)Nc1ccc(N2C(=O)c3ccc(F)cc3C2=O)c(Cl)c1`, the Ratio EC50 amounted to 29.7.

For `Cc1ccc2c(c1)C(=O)N(c1ccc(NC(=O)c3occc3C)cc1Cl)C2=O`, the Ratio EC50 worked out at 5.9.

In the case of `Cc1ccoc1C(=O)Nc1ccc(N2C(=O)c3cccc(C)c3C2=O)c(Cl)c1`, the Ratio EC50 was determined as 25.5. Regarding `Cc1ccoc1C(=O)Nc1ccc(N2C(=O)c3cccc(Cl)c3C2=O)c(Cl)c1`, the Ratio EC50 is 34.5.

A further series deals with Plasma. Briefly: Drug level in human plasma treated with N-(3-chloro-4-(5-chloro-1,3-dioxoisoindolin-2-yl)phenyl)-3-methylfuran-2-carboxamide at 10 uM after 4 hrs by mass spectrometry. Format: ADME, cell-free.
Details: not given
The method, boiled down: as §1
For the molecule `Cc1ccoc1C(=O)Nc1ccc(NC(=O)c2ccc(Cl)cc2C(=O)O)c(Cl)c1`, the Drug metabolism entry was “metabolite_detected”. As to `Cc1ccoc1C(=O)Nc1ccc(N)c(Cl)c1`, the Drug metabolism result is recorded as “metabolite_detected”. As to `Cc1ccoc1C(=O)Nc1ccc(NC(=O)c2cc(Cl)ccc2C(=O)O)c(Cl)c1`, the Drug metabolism entry was “metabolite_detected”.

The next series deals with T1, Metabotropic glutamate receptor 4. Briefly: Positive allosteric modulation of human mGlu4 receptor assessed as potentiation of glutamate-induced calcium mobiliztion by cell based assay. Format: functional. The conditions noted are these: read-out: EC50.
In the case of `Cc1ccoc1C(=O)Nc1ccc(N2C(=O)c3ccc(F)cc3C2=O)c(Cl)c1`, the EC50 was found to be 712 nM.

Regarding `Cc1ccc2c(c1)C(=O)N(c1ccc(NC(=O)c3occc3C)cc1Cl)C2=O`, the EC50 stood at 323 nM. `Cc1ccoc1C(=O)Nc1ccc(N2C(=O)c3cccc(C)c3C2=O)c(Cl)c1`: the EC50 came out at 620 nM. Regarding `Cc1ccoc1C(=O)Nc1ccc(N2C(=O)c3cccc(Cl)c3C2=O)c(Cl)c1`, the EC50 came out at 1140 nM.

The series is the same for the next values; noted with them: read-out: pEC50 (converted).
With `Cc1ccoc1C(=O)Nc1ccc(N2C(=O)c3ccc(F)cc3C2=O)c(Cl)c1`, the EC50 is 724 nM.

The record behind these values is ChEMBL document CHEMBL3627606, “Development of Novel, CNS Penetrant Positive Allosteric Modulators for the Metabotropic Glutamate Receptor Subtype 1 (mGlu1), Based on an N-(3-Chloro-4-(1,3-dioxoisoindolin-2-yl)phenyl)-3-methylfuran-2-carboxamide Scaffold, That Potentiate Wild Type and Mutant mGlu1 Receptors Found in …” (J Med Chem, 2015).
